The record followed here is ChEMBL document CHEMBL1128321, “Piperazinylalkyl heterocycles as potential antipsychotic agents” (J Med Chem, 1995).

Series [1] relates to Rattus norvegicus. The series can be described thus: Percentage of animals failing to escape shock was measured, affording a rough index for nonspecific sedation at 5 mg/kg(ip).
Series [2] has as its system Rattus norvegicus. The series can be described thus: Conditioned avoidance response activity was determined by the ability to block the conditioned avoidance of a foot shock at 15 mg/kg(ip). Format: functional. In outline:
(§1)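 Male Fischer 344 rats (300–500 g) trained on a discrete-trial single-lever task, pressing the lever to avoid an impending shock; block of responding read at time of peak effect. Escape loss = percent of animals failing to escape the shock; >20% escape loss with CAR inhibition taken as potential for sedation.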

For series [3], the target named is T1, 5-hydroxytryptamine receptor 1A (Rattus norvegicus, UniProt P19327).
T1 sequence (P19327 whole entry): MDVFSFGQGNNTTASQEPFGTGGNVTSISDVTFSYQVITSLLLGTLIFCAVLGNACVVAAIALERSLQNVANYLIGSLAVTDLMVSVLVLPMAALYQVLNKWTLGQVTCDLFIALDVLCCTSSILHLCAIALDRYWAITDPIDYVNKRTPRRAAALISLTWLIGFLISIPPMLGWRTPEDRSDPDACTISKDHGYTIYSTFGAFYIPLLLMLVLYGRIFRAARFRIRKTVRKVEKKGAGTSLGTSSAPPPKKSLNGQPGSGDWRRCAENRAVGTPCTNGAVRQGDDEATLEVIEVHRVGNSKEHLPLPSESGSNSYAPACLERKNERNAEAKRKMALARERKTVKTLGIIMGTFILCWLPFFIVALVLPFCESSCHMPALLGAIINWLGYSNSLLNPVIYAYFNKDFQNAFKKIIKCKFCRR
The series can be described thus: Binding affinity was determined against 5-hydroxytryptamine 1A receptor using […].

Series [4] is described as follows: Stability half-life at pH-2; stable. The format is physicochemical. The procedure, abridged:
(§2)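 Half-life measured in solution at pH 2, about 3 × 10⁻³ M compound in citric acid–phosphate buffer at 22 °C.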

Series [5] deals with Rattus norvegicus. In words: Conditioned avoidance response activity was determined by the ability to block the conditioned avoidance of a foot shock at 5 mg/kg(ip). Format: functional. The procedure, abridged:
as §1

Series [6] is described as follows: Stability half-life at pH-2. Format: physicochemical. The procedure, abridged: as §2
In series [7] the test system is Rattus norvegicus. The series can be described thus: Conditioned avoidance response activity was determined by the ability to block the conditioned avoidance of a foot shock (ip). Format: functional. In outline: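 Male Fischer 344 rats (300–500 g) were trained on a single-lever discrete-trial task in which a lever press avoids an impending shock. Block of avoidance was scored at the time of peak effect. […] The percentage of rats failing to escape the shock (escape loss) was also recorded.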

The test system of series [8] is Rattus norvegicus. In words: Percentage of animals failing to escape the shock was measured and affords a rough index for nonspecific sedation at 5 mg/kg(ip)(>20% esc loss = potential for sedation). Format: functional. The procedure, abridged: as §1

Structures are written as SMILES. pKi: −log10 of the molar value.

`COc1ccccc1N1CCN(Cc2ccc(CN3CCCCCCC3=O)o2)CC1.O=C(O)CCC(=O)O` showed an Esc loss in the series with Rattus norvegicus [1] of 19%. In the series on Rattus norvegicus [2], this compound came in with an inhibition in vivo at 15 mg/kg of 99%. The compound also showed a pKi in series [3] of 7.49. The T1/2 result in series [4] is “Stable”.
In the series with Rattus norvegicus [1], `CNC(=O)c1ccc(CN2CCN(c3ccccc3OC)CC2)n1C.O=C(O)CCC(=O)O` displayed an Esc loss of 0%. Also, in series [3], the pKi is 6.61. Moreover, the inhibition in vivo at 5 mg/kg with Rattus norvegicus [5] worked out at 22%. For the same compound, in series [4], the T1/2 result is reported as “Stable”.
`CC(C)Oc1ccccc1N1CCN(CCc2ccc(C(=O)C(=O)N3CCCCCC3)n2C)CC1.O=C(O)CCC(=O)O` showed an Esc loss in the series on Rattus norvegicus [1] of 0%. This compound also had a pKi in series [3] of 7.92. The compound also registered an inhibition in vivo at 5 mg/kg in the series with Rattus norvegicus [5] of 1%. Besides, the T1/2 result in series [4] was “Stable”.
In the series on Rattus norvegicus [1], `CC(C)Oc1ccccc1N1CCN(CCc2ccc(C(=O)C(=O)N3CCCCC3)n2C)CC1.O=C(O)CCC(=O)O` returned an Esc loss of 1%. Moreover, in series [3], the pKi was 8.64. This compound also came in with an inhibition in vivo at 5 mg/kg in the series with Rattus norvegicus [5] of 16%. For the same compound, the T1/2 result in series [4] is on record as “Stable”.
On to `CC(C)Oc1ccccc1N1CCN(Cc2ccc(CN3CCCCCC3=O)o2)CC1.O=C(O)CCC(=O)O`, for which the Esc loss with Rattus norvegicus [1] is 1%. The compound further came in with a half-life in series [6] of 10.5 h. In addition, the inhibition in vivo at 15 mg/kg in the series on Rattus norvegicus [2] turned out to be 83%. In series [3], the pKi is 7.29.
`COc1ccccc1N1CCN(CCc2ccc(CN3CCCCC3=O)n2C)CC1.O=C(O)CCC(=O)O`: the Esc loss with Rattus norvegicus [1] was found to be 4%. This compound had a pKi in series [3] of 8.85. The same compound registered an inhibition in vivo at 5 mg/kg in the series with Rattus norvegicus [5] of 23%. The T1/2 entry in series [4] is “Stable”.
The compound `CC(C)Oc1ccccc1N1CCN(Cc2ccc(CN3CCCCCCC3=O)o2)CC1.O=C(O)CCC(=O)O` returned an Esc loss in the series with Rattus norvegicus [1] of 1%. The compound also showed an inhibition in vivo at 15 mg/kg in the series with Rattus norvegicus [2] of 76%. Besides, in series [3], the pKi is 7.54. The T1/2 result in series [4] is reported as “Stable”.
`CC(C)Oc1ccccc1N1CCN(CCc2ccc(CN3CCCCC3=O)n2C)CC1.O=C(O)CCC(=O)O` registered an Esc loss in the series with Rattus norvegicus [1] of 19%. In series [3], this compound showed a pKi of 8.82. In the series on Rattus norvegicus [5], this compound came in with an inhibition in vivo at 5 mg/kg of 82%. In addition, the T1/2 entry in series [4] is “Stable”.
Take `COc1ccccc1N1CCN(Cc2ccc(CN3CCCCC3=O)o2)CC1.O=C(O)CCC(=O)O`: the Esc loss with Rattus norvegicus [1] came out at 0%. This compound also gave an inhibition in vivo at 15 mg/kg in the series on Rattus norvegicus [2] of 10%. The pKi in series [3] is 7.42.
In the series on Rattus norvegicus [1], `CC(C)Oc1ccccc1N1CCN(Cc2ccc(CN3CCCCC3=O)o2)CC1.O=C(O)CCC(=O)O` yielded an Esc loss of 0%. The pKi in series [3] is 7.68. Moreover, at 5 mg/kg the inhibition in vivo with Rattus norvegicus [5] was 46%. The T1/2 entry in series [4] is reported as “Stable”.
Consider `COc1ccccc1N1CCN(Cc2ccc(CN3C(=O)c4ccccc4C3=O)o2)CC1`, for which, in the series with Rattus norvegicus [1], the Esc loss stood at 0%. In the series with Rattus norvegicus [2], at 15 mg/kg the inhibition in vivo was 3%. Further, the pKi in series [3] was 8.72.
Consider `O=C1CC2(CCCC2)CC(=O)N1CCCCN1CCN(c2ncccn2)CC1` [BUSPIRONE], for which the ED50 in the series with Rattus norvegicus [7] came to 4.5 mg/kg.
For the compound `CC(C)Oc1ccccc1N1CCN(Cc2ccc(CN3CCCCC3=O)n2C)CC1` [RWJ-25730], in the series with Rattus norvegicus [8], the Esc loss is 8%. Moreover, in series [6], the half-life is 1.37 h. Also, the inhibition in vivo at 15 mg/kg in the series on Rattus norvegicus [2] is 98%. Further, the inhibition in vivo at 5 mg/kg in the series on Rattus norvegicus [5] amounted to 87%.
